Measured values reported in ChEMBL document CHEMBL5380865, “Linearization of the Brevicidine and Laterocidine Lipopeptides Yields Analogues That Retain Full Antibacterial Activity” (J Med Chem, 2023).
In brackets after ≈: the same amount, converted by molar mass. *1 amine or outer side, *2 acyl side, *3 side chain or, on linkers, in order; H or OH if unused. Where a SMILES comes first, the peptide text is derived from it. [ ]: non-standard residue; d: D form. The star is where a group is joined. ξ: configuration not given here. X1 = C[C@@H](N=[N+]=[N-])[C@H](N[*:1])C(=O)[*:2]; Octanoyl(7-Me) = CC(C)CCCCCC(=O)*; Hexanoyl(4ξ-Me) = CCC(C)CCC(=O)*; dOrn = NCCC[C@@H](N)C(=O)O; Orn = NCCC[C@H](N)C(=O)O

Key:
Klebsiella pneumoniae = test: Antibacterial activity Klebsiella pneumoniae ATCC 13883 assessed as inhibition of visible bacterial growth incubated for 18 hrs by microbroth dilution assay; assay type: functional
Outline: (§1)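 CLSI broth microdilution. Strains streaked from glycerol stocks onto blood agar (16 h, 37 °C); single colonies grown in TSB at 37 °C, 220 rpm, to OD600 about 0.5. Diluted in MHB to 2 × 10^5 CFU/mL and mixed 1:1 with compounds serially diluted in MHB from DMSO stocks (colistin from water stocks), polypropylene plates. Sealed, 18 h at 37 °C, 600 rpm. MIC taken as lowest concentration preventing visible growth, three technical replicates.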

Acinetobacter baumannii = test: Antibacterial activity Acinetobacter baumannii ATCC 17961 assessed as inhibition of visible bacterial growth incubated for 18 hrs by microbroth dilution assay; assay type: functional; outline: as §1
[1] = Hemolytic activity in sheep red blood cell assessed as hemolysis at 1 to 128 ug/ml incubated for 1 hrs relative to control; assay type: toxicity, cell-based, Ovis aries, Erythrocyte; details: sheep red blood cells (erythrocytes), at 1 to 128 µg/mL, dose 1-128 µg/ml, read-out: Activity
Outline: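 Defibrinated sheep erythrocytes washed five times in PBS with 0.002% Tween20 and normalized so the Triton control reads 2.5–3.0 at 415 nm. Mixed 1:1 with compound serial dilutions (128–1 μg/mL) and incubated 1 h at 37 °C, 500 rpm. Supernatant A415 is background-corrected with buffer and expressed as percent of 0.1% Triton X-100 (final). Run in triplicate.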

Staphylococcus aureus = test: Antibacterial activity Staphylococcus aureus USA300 assessed as inhibition of visible bacterial growth incubated for 18 hrs by microbroth dilution assay; assay type: functional; outline: as §1
Escherichia coli [2] = test: Antibacterial activity Escherichia coli ATCC 25922 assessed as inhibition of visible bacterial growth incubated for 18 hrs by microbroth dilution assay; assay type: functional; outline: as §1
Pseudomonas aeruginosa = test: Antibacterial activity Pseudomonas aeruginosa PAO1 assessed as inhibition of visible bacterial growth incubated for 18 hrs by microbroth dilution assay; assay type: functional
Outline: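 CLSI broth microdilution. Colonies from blood agar (16 h, 37 °C) grown in TSB at 37 °C, 220 rpm, to OD600 about 0.5, then diluted in MHB to 2 × 10^5 CFU/mL. Added to DMSO-stock compounds serially diluted in MHB in polypropylene plates. Sealed, 18 h at 37 °C, 600 rpm. MIC = lowest concentration with no visible growth; three technical replicates.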

Escherichia coli [3] = test: Antibacterial activity Escherichia coli MCR-1 assessed as inhibition of visible bacterial growth incubated for 18 hrs by microbroth dilution assay; assay type: functional
Outline: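 Colistin-resistant E. coli 25922 carrying MCR-1, grown from glycerol stock in kanamycin-supplemented TSB for 16 h at 37 °C, 220 rpm. Diluted 100-fold in kanamycin-supplemented TSB and grown to OD600 about 0.5, then diluted in MHB to 2 × 10^5 CFU/mL. Combined 1:1 with MHB serial dilutions of compounds. Sealed, 18 h at 37 °C, 600 rpm; lowest concentration without visible growth, triplicate technical replicates.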

Compound: CC[C@H](C)[C@H](NC(=O)[C@@H](NC(=O)[C@H](Cc1c[nH]c2ccccc12)NC(=O)[C@@H](CCCN)NC(=O)CNC(=O)[C@H](CCCN)NC(=O)[C@@H](CCCN)NC(=O)[C@@H](Cc1c[nH]c2ccccc12)NC(=O)[C@@H](Cc1ccc(O)cc1)NC(=O)[C@@H](CO)NC(=O)CCCCCC(C)C)[C@@H](C)N=[N+]=[N-])C(=O)N[C@@H](CC(N)=O)C(=O)NCC(=O)NCC(N)=O ({Octanoyl(7-Me)}-[dS][dY][dW][dOrn][Orn]G[dOrn]W[X1]INGG-NH2)
- MIC (Klebsiella pneumoniae): 4 µg/mL (≈ 2.43 µM)
- MIC (Acinetobacter baumannii): 2 µg/mL (≈ 1.21 µM)
- hemolysis at 1 h [1]: < 0.1%
- MIC (Staphylococcus aureus): > 32 µg/mL
- MIC (Escherichia coli [2]): 4 µg/mL (≈ 2.43 µM)
- MIC (Pseudomonas aeruginosa): 4 µg/mL (≈ 2.43 µM)
- MIC (Escherichia coli [3]): 4 µg/mL (≈ 2.43 µM)

Compound: CCC(C)CCC(=O)N[C@H](CC(N)=O)C(=O)N[C@H](Cc1ccc(O)cc1)C(=O)N[C@H](Cc1c[nH]c2ccccc12)C(=O)N[C@H](CCCN)C(=O)N[C@@H](CCCN)C(=O)NCC(=O)N[C@H](CCCN)C(=O)N[C@@H](Cc1c[nH]c2ccccc12)C(=O)N[C@H](C(=O)N[C@H](C(=O)N[C@@H](C)C(=O)N[C@@H](CO)C(N)=O)[C@@H](C)CC)[C@@H](C)O (stereo not given in full) ({Hexanoyl(4ξ-Me)}-[dN][dY][dW][dOrn][Orn]G[dOrn]WTIAS-NH2)
- MIC (Klebsiella pneumoniae): > 32 µg/mL
- MIC (Acinetobacter baumannii): 32 µg/mL (≈ 20.6 µM)
- MIC (Staphylococcus aureus): > 32 µg/mL
- MIC (Escherichia coli [2]): 32 µg/mL (≈ 20.6 µM)
- MIC (Pseudomonas aeruginosa): 16 µg/mL (≈ 10.3 µM)
- MIC (Escherichia coli [3]): 32 µg/mL (≈ 20.6 µM)

Compound: CCC(C)CCC(=O)N[C@H](CC(N)=O)C(=O)N[C@H](Cc1ccc(O)cc1)C(=O)N[C@H](Cc1c[nH]c2ccccc12)C(=O)N[C@H](CCCN)C(=O)N[C@@H](CCCN)C(=O)NCC(=O)N[C@H](CCCN)C(=O)N[C@@H](Cc1c[nH]c2ccccc12)C(=O)N[C@@H](C)C(=O)N[C@H](C(=O)NCC(=O)N[C@@H](CO)C(N)=O)[C@@H](C)CC (stereo not given in full) ({Hexanoyl(4ξ-Me)}-[dN][dY][dW][dOrn][Orn]G[dOrn]WAIGS-NH2)
- MIC (Klebsiella pneumoniae): 16 µg/mL (≈ 10.6 µM)
- MIC (Acinetobacter baumannii): 16 µg/mL (≈ 10.6 µM)
- MIC (Staphylococcus aureus): > 32 µg/mL
- MIC (Escherichia coli [2]): 8 µg/mL (≈ 5.31 µM)
- MIC (Pseudomonas aeruginosa): 4 µg/mL (≈ 2.65 µM)
- MIC (Escherichia coli [3]): 16 µg/mL (≈ 10.6 µM)

Compound: CCC(C)CCC(=O)N[C@H](CC(N)=O)C(=O)N[C@H](C)C(=O)N[C@H](Cc1c[nH]c2ccccc12)C(=O)N[C@H](CCCN)C(=O)N[C@@H](CCCN)C(=O)NCC(=O)N[C@H](CCCN)C(=O)N[C@@H](Cc1c[nH]c2ccccc12)C(=O)N[C@H](C(=O)N[C@H](C(=O)NCC(=O)N[C@@H](CO)C(N)=O)[C@@H](C)CC)[C@@H](C)O (stereo not given in full) ({Hexanoyl(4ξ-Me)}-[dN][dA][dW][dOrn][Orn]G[dOrn]WTIGS-NH2)
- MIC (Klebsiella pneumoniae): > 32 µg/mL
- MIC (Acinetobacter baumannii): > 32 µg/mL
- MIC (Staphylococcus aureus): > 32 µg/mL
- MIC (Escherichia coli [2]): > 32 µg/mL
- MIC (Pseudomonas aeruginosa): 16 µg/mL (≈ 11.1 µM)
- MIC (Escherichia coli [3]): > 32 µg/mL

Compound: CCC(C)CCC(=O)N[C@H](C)C(=O)N[C@H](Cc1ccc(O)cc1)C(=O)N[C@H](Cc1c[nH]c2ccccc12)C(=O)N[C@H](CCCN)C(=O)N[C@@H](CCCN)C(=O)NCC(=O)N[C@H](CCCN)C(=O)N[C@@H](Cc1c[nH]c2ccccc12)C(=O)N[C@H](C(=O)N[C@H](C(=O)NCC(=O)N[C@@H](CO)C(N)=O)[C@@H](C)CC)[C@@H](C)O (stereo not given in full) ({Hexanoyl(4ξ-Me)}-[dA][dY][dW][dOrn][Orn]G[dOrn]WTIGS-NH2)
- MIC (Klebsiella pneumoniae): 16 µg/mL (≈ 10.7 µM)
- MIC (Acinetobacter baumannii): 8 µg/mL (≈ 5.36 µM)
- MIC (Staphylococcus aureus): > 32 µg/mL
- MIC (Escherichia coli [2]): 16 µg/mL (≈ 10.7 µM)
- MIC (Pseudomonas aeruginosa): 8 µg/mL (≈ 5.36 µM)
- MIC (Escherichia coli [3]): 16 µg/mL (≈ 10.7 µM)

Compound: CCC(C)CCC(=O)N[C@H](CC(N)=O)C(=O)N[C@H](Cc1ccc(O)cc1)C(=O)N[C@H](Cc1c[nH]c2ccccc12)C(=O)N[C@H](CCCN)C(=O)N[C@@H](CCCN)C(=O)NCC(=O)N[C@H](C)C(=O)N[C@@H](Cc1c[nH]c2ccccc12)C(=O)N[C@H](C(=O)N[C@H](C(=O)NCC(=O)N[C@@H](CO)C(N)=O)[C@@H](C)CC)[C@@H](C)O (stereo not given in full) ({Hexanoyl(4ξ-Me)}-[dN][dY][dW][dOrn][Orn]G[dA]WTIGS-NH2)
- MIC (Klebsiella pneumoniae): > 32 µg/mL
- MIC (Acinetobacter baumannii): 16 µg/mL (≈ 10.7 µM)
- MIC (Staphylococcus aureus): > 32 µg/mL
- MIC (Escherichia coli [2]): > 32 µg/mL
- MIC (Pseudomonas aeruginosa): 32 µg/mL (≈ 21.4 µM)
- MIC (Escherichia coli [3]): > 32 µg/mL

Compound: CCC(C)CCC(=O)N[C@H](CC(N)=O)C(=O)N[C@H](Cc1ccc(O)cc1)C(=O)N[C@H](Cc1c[nH]c2ccccc12)C(=O)N[C@H](CCCN)C(=O)N[C@@H](CCCN)C(=O)NCC(=O)N[C@H](CCCN)C(=O)N[C@@H](C)C(=O)N[C@H](C(=O)N[C@H](C(=O)NCC(=O)N[C@@H](CO)C(N)=O)[C@@H](C)CC)[C@@H](C)O (stereo not given in full) ({Hexanoyl(4ξ-Me)}-[dN][dY][dW][dOrn][Orn]G[dOrn]ATIGS-NH2)
- MIC (Klebsiella pneumoniae): > 32 µg/mL
- MIC (Acinetobacter baumannii): > 32 µg/mL
- MIC (Staphylococcus aureus): > 32 µg/mL
- MIC (Escherichia coli [2]): > 32 µg/mL
- MIC (Pseudomonas aeruginosa): 32 µg/mL (≈ 22.5 µM)
- MIC (Escherichia coli [3]): > 32 µg/mL

Compound: CCC(C)CCC(=O)N[C@H](CC(N)=O)C(=O)N[C@H](Cc1ccc(O)cc1)C(=O)N[C@H](C)C(=O)N[C@H](CCCN)C(=O)N[C@@H](CCCN)C(=O)NCC(=O)N[C@H](CCCN)C(=O)N[C@@H](Cc1c[nH]c2ccccc12)C(=O)N[C@H](C(=O)N[C@H](C(=O)NCC(=O)N[C@@H](CO)C(N)=O)[C@@H](C)CC)[C@@H](C)O (stereo not given in full) ({Hexanoyl(4ξ-Me)}-[dN][dY][dA][dOrn][Orn]G[dOrn]WTIGS-NH2)
- MIC (Klebsiella pneumoniae): > 32 µg/mL
- MIC (Acinetobacter baumannii): > 32 µg/mL
- MIC (Staphylococcus aureus): > 32 µg/mL
- MIC (Escherichia coli [2]): > 32 µg/mL
- MIC (Pseudomonas aeruginosa): 32 µg/mL (≈ 22.5 µM)
- MIC (Escherichia coli [3]): > 32 µg/mL

Compound: CCC(C)CCC(=O)N[C@H](CC(N)=O)C(=O)N[C@H](Cc1ccc(O)cc1)C(=O)N[C@H](Cc1c[nH]c2ccccc12)C(=O)N[C@H](CCCN)C(=O)N[C@@H](CCCN)C(=O)NCC(=O)N[C@H](CCCN)C(=O)N[C@@H](Cc1c[nH]c2ccccc12)C(=O)N[C@@H](CO)C(=O)N[C@H](C(=O)NCC(N)=O)[C@@H](C)CC (stereo not given in full) ({Hexanoyl(4ξ-Me)}-[dN][dY][dW][dOrn][Orn]G[dOrn]WSIG-NH2)
- MIC (Klebsiella pneumoniae): 4 µg/mL (≈ 2.79 µM)
- MIC (Acinetobacter baumannii): 8 µg/mL (≈ 5.57 µM)
- MIC (Staphylococcus aureus): > 32 µg/mL
- MIC (Escherichia coli [2]): 4 µg/mL (≈ 2.79 µM)
- MIC (Pseudomonas aeruginosa): 2 µg/mL (≈ 1.39 µM)
- MIC (Escherichia coli [3]): 8 µg/mL (≈ 5.57 µM)
